Assay outcomes as filed in PubChem BioAssay.
Cneo AK release = Cryptococcus neoformans lysis via adenylate kinase release; 360,000 tested, 0.2% active; lysis activity, % at 15 µM; C. neoformans lysis, adenylate kinase release luminescence, 4 h; normalised: neutral wells 0, clomiphene wells 100;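 active = mean lysis activity across replicates of at least 80%, whatever share of replicates individually reach that level; inactive = mean lysis activity below 80%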
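read-out = cell lysis signal | test system = log-phase Cryptococcus neoformans yeast cells | input = cells at 5 × 10^6 per mL | medium = fresh YPD growth medium | signal = luminescent adenylate kinase detection reagent | timing = 4 h at 37 °C static, read 1 h later | dosing = single dose | controls = Clomiphene as positive lysis control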
PglD inh = inhibitors of Campylobacter jejuni PglD acetyltransferase; purified PglD enzyme, DTNB colorimetric CoA detection; 360,000 tested, 0.098% active; inhibition, % at 12.5 µM; AID 602405; in the data active = inhibition above about 16%, passing the limit was not always enough
SUMO Mot1 rescue = blocks SUMOylation pathway, rescuing yeast Mot1-301 growth; S. cerevisiae Mot1-301 growth rescue, ATP luminescence, 38.5C; percent above DMSO median, 100 means doubled; growth rescue, % at 18.8 µM; 320,000 tested, 1% active;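 active = every valid replicate shows activation above 250% relative to neutral control wells; inactive = the rest, any valid replicate at or below 250%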
CR mimetic SO = yeast age-related superoxide inhibition as caloric restriction mimetic | S. cerevisiae aged cells, superoxide DHE fluorescence; hits give low values | superoxide response (% of plate mean), % at 10 µM | 330,000 tested, 0.18% active;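 active = superoxide response under a set limit, about three screen SD below normal, cut at about 65% in these data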;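 also: yeast aged for seven days with compound at 30 °C before DHE staining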
Ecoli rRNA inh = selective bacterial rRNA inhibition in E. coli | E. coli WT GFP vs humanized-ribosome RFP mutants, fluorescence, 24 h; hits give low values; DMSO median 0, no signal -100 | GFP signal change (wild-type ribosome), % (no concentration beside the values) | 350,000 tested, 1.6% active | AID 720706;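 active = significant combined selectivity score with lowered wild-type GFP, culture density cut under 30%, mutant RFP and density less affected; inactive = any of these conditions unmet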
Mot1 SUMO dose = yeast SUMO pathway inhibition in dose response; S. cerevisiae Mot1-301 galactose growth, ATP luminescence, 24 h; -100 = growth of slx-deleted rescue strain; AID 493004; shares compounds with SUMO Mot1 rescue; 2,300 tested, under 10 active; growth activity, percent, % at 42 µM;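 active = Signal drops as the depositor expects, and the fitted half-maximal dose is no more than ten times the top valid tested dose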;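 also: more negative values mean stronger growth rescue toward the control strain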
Numbers stand for hits; 0 = inactive; - = no result shown; + = active, no number. In the library only some 2.2% were active in any assay of this set; here they are far more common.

SMILES	Cneo AK release	PglD inh	SUMO Mot1 rescue	CR mimetic SO	Ecoli rRNA inh	Mot1 SUMO dose
COc1ccc(NC(=O)CSc2nccc(C)n2)cc1	0	0	+	0	-	0
O=C(NC1CCCCC1)N(Cc1cc2cc3c(cc2[nH]c1=O)OCCO3)C1CCCCC1	0	0	828	0	-	0
O=C(Cc1ccccn1)N[C@H]1CC[C@H](CCn2cc(-c3ccc(F)cc3)nn2)O[C@@H]1CO	-	-	-	-	0	-
CN(C)c1ccc(C=NNc2ccccn2)c(Cl)c1	-	-	-	-	0	-
CCS(=O)(=O)NCC[C@@H]1CC[C@@H](NC(=O)Nc2ccccc2)[C@H](CO)O1	0	0	-	-	0	-
Cc1cccc(N(Cc2ccccc2)C(=O)CSC(C)C(=O)Nc2cc(C)on2)c1 (stereo not given)	0	0	555	0	0	0
COC(=O)c1sc(NC(=O)c2ccc(Cn3cc(Cl)cn3)o2)c(C#N)c1C	0	0	+	0	-	0
CCCCC(=O)Nc1nnc(/C=C/c2ccc(OC)cc2)s1	0	0	714	0	-	0
CSc1ncc2ncn(C3OC(CO)C(O)C3O)c2n1 (stereo not given)	0	0	+	0	0	0
CCOc1ccc(NC(=O)CSc2nnc(Cc3csc(C)n3)o2)cc1	0	0	777	0	0	0
CC(C)NC(=O)N(C)C[C@@H]1Oc2ncc(-c3ccccc3F)cc2C(=O)N([C@@H](C)CO)C[C@H]1C	0	0	-	-	0	-
CCn1c(SC(=O)NC2CCCCC2)nnc1-c1cccs1	0	0	525	0	-	0
O=C(CN1C(=O)/C(=C/c2cccc(Cl)c2)SC1=S)NC1C=CS(=O)(=O)C1 (stereo not given)	0	0	0	0	0	-
CC(=O)NC1CCCN(O)C(=O)/C=C(\C)CCOC(=O)C(NC(C)=O)CCCN(O)C(=O)/C=C(\C)CCOC(=O)C(NC(C)=O)CCCN(O)C(=O)/C=C(\C)CCOC1=O (stereo not given)	0	0	559	0	-	0
COc1ccccc1NC(=O)N[C@@H]1CC[C@@H](CCNC(=O)c2ccc3c(c2)OCO3)O[C@@H]1CO	0	0	-	-	0	-
O=C(C[C@H]1C[C@H]2c3cc(NC(=O)C4CCC4)ccc3O[C@H]2[C@H](CO)O1)NC1CCCCC1	0	0	-	-	0	-
CNC(=O)C[C@H]1CC[C@H]2[C@@H](COc3ccc(NC(=O)CC(F)(F)F)cc3C(=O)N2C)O1	0	0	-	-	0	-
CO[C@H]1CC[C@@H]2CCN(C)C(=O)[C@@H](C)N(C)C(=O)c3cc(C#N)ccc3OC[C@@H]1O2	0	0	-	-	0	-
CCC1CCC2(CC1)NC(=O)N(CC(=O)NCc1ccc(Cl)cc1)C2=O (stereo not given)	0	0	0	0	0	-
COc1ccc(C(=O)/C(C#N)=N/Nc2ccc([N+](=O)[O-])cc2)cc1	-	-	0	0	0	-
COc1ccc(NC(=O)c2ccc([N+](=O)[O-])o2)cc1	0	0	0	0	0	-
Cc1cccc2nc(COc3ccc4ccccc4c3Br)cn12	-	-	728	0	-27	0
C(CCN1CCOCC1)CN1CCOCC1	0	0	-	-	0	-
Cc1ccccc1Cn1nc(C)c(NC(=O)c2noc3c2CC(C(C)(C)C)CC3)c1C (stereo not given)	0	0	0	0	-	-
COc1ccc(-n2c3c(cc(C(=O)NCC(=O)c4ccccc4)c2=O)C(=O)CC(C)(C)C3)cc1	0	0	443	0	0	0
SMILES	Cneo AK release	PglD inh	SUMO Mot1 rescue	CR mimetic SO	Ecoli rRNA inh	Mot1 SUMO dose
NNC(=O)c1ccc(-c2ccccc2F)cc1	-	-	0	0	-	-
O=C(O)CNS(=O)(=O)Cc1ccccc1	0	0	918	0	0	0
C[C@@H]1CN([C@H](C)CO)C(=O)c2cccc(NC(=O)c3ccncc3)c2O[C@H]1CN(C)S(C)(=O)=O	0	0	-	-	0	-
CCC1SC2=NC(C)=C(C(=O)OCCOC)C(c3ccc(C(=O)OC)cc3)N2C1=O (stereo not given)	0	0	832	0	-	0
C=CCn1c(C)nnc1SCC(=O)Nc1ccc2c(c1)OCCO2	0	0	0	0	0	-
O=c1c2c3c(sc2n2cnnc2n1-c1ccccc1)N(Cc1ccccc1)CCC3	-	-	445	0	-	0
COc1ccc(CN2C(=O)CSCC2(C)C(=O)NCc2ccccc2)cc1 (stereo not given)	-	-	-	-	0	-
CO[C@@H]1CN(C)C(=O)c2cc(NC(=O)C3CCCCC3)ccc2OC[C@@H](C)N(Cc2nccs2)C[C@H]1C	0	0	-	-	0	-
CCOc1ccc(NC(=O)C2CC(=O)N3CCCN=C3S2)cc1 (stereo not given)	0	0	+	0	-	0
Cc1ccc(S(=O)(=O)NNC(=O)c2cc3cc4ccccc4nc3s2)cc1	0	0	553	0	-	0
C[C@H](CO)N1C[C@H](C)[C@@H](CN(C)C(=O)C2CCC2)Oc2ncc(Br)cc2C1=O	-	-	-	-	0	-
CC(/C=C\c1cccnc1)=C/C(=O)O	0	0	0	0	-	-
CNC[C@H]1OCCCC[C@@H](C)Oc2ccc(NS(=O)(=O)c3ccc(Cl)cc3)cc2C(=O)N([C@H](C)CO)C[C@H]1C	0	0	-	-	0	-
CCNC(=S)NNC(=O)c1ccc(=O)n(Cc2ccccc2)c1	0	0	834	0	0	0
O=C(Nc1ccc2[nH]c(=O)[nH]c2c1)c1c(F)c(F)c(F)c(F)c1F	-	-	613	0	0	0
C[C@@H]1CCCCO[C@H](CN(C)C)[C@H](C)CN([C@@H](C)CO)C(=O)c2cc(NC(=O)Nc3ccccc3)ccc2O1	0	0	-	-	0	-
N#CCC(=O)N/N=C/c1ccc(OS(=O)(=O)c2ccccc2)cc1	0	0	846	0	-	0
Cc1nc2ccc(NC(=O)c3ccco3)cc2s1	-	-	363	0	0	0
COc1ccc2nc(SCC(=O)NCc3ccccc3)[nH]c2c1	0	0	0	0	0	-
CC1(C(=O)NS(=O)(=O)c2ccc(F)cc2F)CCN1C(=O)C1(c2ccc(Cl)cc2)CCC1 (stereo not given)	0	0	-	-	0	-
CO[C@@H]1CN(C)C(=O)c2ccc(NC(=O)NC(C)C)cc2OC[C@@H](C)N(CCC(F)(F)F)C[C@@H]1C	0	0	-	-	0	-
Cc1ccc(NC(=O)Cn2nc(C)c3ccccc3c2=O)cc1	-	-	369	0	-	0
N#CC1=C(N)Oc2c(ccc3ccccc23)C1c1cccs1 (stereo not given)	-	-	508	0	-	0
C[C@H]1O[C@H]1P(=O)(O)O	0	0	975	0	0	0
CC1(C)CC(=O)C(C=Nc2ccc(O)c(N=CC3=C(O)CC(C)(C)CC3=O)c2)=C(O)C1	-	-	480	0	0	0
CNC[C@@H]1Oc2c(NS(=O)(=O)c3cccs3)cccc2C(=O)N([C@H](C)CO)C[C@@H]1C	0	0	-	-	0	-
O=C(COC(=O)C1COc2ccccc2O1)NC1CCS(=O)(=O)C1 (stereo not given)	0	0	473	0	0	0
Oc1c(Cl)cc(Cl)cc1/C=N/c1nc(-c2ccc(Cl)cc2)cs1	0	0	719	0	-	0
CC1(C)CC(=O)C=C(c2ccc(COC(=O)/C=C/c3ccccc3)cc2)C1=O	0	0	-	-	0	-
COC(=O)c1ccc(Cn2cc(Cl)cn2)cc1	0	0	652	0	-	0
